Source: ChEMBL document CHEMBL1148265, “Synthesis and biological activity of N-aryl-2-aminothiazoles: potent pan inhibitors of cyclin-dependent kinases” (Bioorg Med Chem Lett, 2004)
pIC50: −log10 of the molar value.

Tests used:
[1] = molecular target: Cyclin-dependent kinase 1/cyclin B (Homo sapiens, UniProt P06493); assay: Inhibition of cyclin-dependent kinase 1-cyclin B; assay type: protein-complex assay
Method in brief: (§1)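 Cell-free kinase assay with the CDK/cyclin complex as enzyme. Read-out is phosphorylation of RB protein as substrate. IC50 values were reported.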

[2] = molecular target: Cyclin-dependent kinase 4/cyclin D (Homo sapiens, UniProt P11802); assay: Inhibition of Cyclin-dependent kinase 4-cyclin D; assay type: protein-complex assay; method in brief: as §1
[3] = molecular target: Cyclin-dependent kinase 2/cyclin E (Homo sapiens, UniProt P24941); assay: Inhibition of Cyclin-dependent kinase 2-cyclin E; assay type: protein-complex assay; method in brief: as §1
A2780 = assay: Cytotoxic effect on human ovarian (A2780) cancer cell line; assay type: functional, cell-based
Mus musculus [4] = assay: In vivo anticancer activity of compound was determined as increase in survival time of treated groups versus untreated control against P388 murine leukemia in mice at 4 mg/kg; assay type: functional
Method in brief: (§2)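 P388 murine leukemia cells implanted ip into immunocompetent mice. Drug given ip right after implantation, then once daily for 7 days (qdx7). Efficacy read as increase in lifespan, reported as the ratio of lifespan of the treated group (T) to the control group (C) (%T/C).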

Mus musculus [5] = organism: Mus musculus; assay: Compound was tested binding to mouse serum; assay type: functional
Method in brief: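 Free versus bound fraction measured by equilibrium dialysis against mouse serum.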

Mus musculus [6] = assay: In vivo anticancer activity of compound was determined as increase in survival time of treated groups versus untreated control against P388 murine leukemia in mice at 90 mg/kg; assay type: functional; method in brief: as §2

| SMILES | pIC50 [1] | pIC50 [2] | pIC50 [3] | pIC50 (A2780) | T/C (Mus musculus [4]) | Binding (Mus musculus [5]) | T/C (Mus musculus [6]) |
| --- | --- | --- | --- | --- | --- | --- | --- |
| CC(C)(C)c1cnc(CSc2cnc(Nc3cccnc3)s2)o1 | 8.00 | 6.89 | 8.52 | 7.30 |  |  |  |
| CC(C)(C)c1cnc(CSc2cnc(NC(=O)Cc3cccnc3)s2)o1 | 7.10 | 5.96 | 8.30 | 6.62 |  |  |  |
| CC(C)(CO)CNCc1ccc(Nc2ncc(SCc3ncc(C(C)(C)C)o3)s2)nc1 | 7.74 | 7.59 | 8.52 | 8.52 | 156% | 90% |  |
| CC(C)(C)c1cnc(CSc2cnc(Nc3ccccc3)s2)o1 | 7.92 | 7.11 | 8.40 | 6.85 |  |  |  |
| CC(C)(C)c1cnc(CSc2cnc(Nc3ccc(S(=O)(=O)NCCO)cc3)s2)o1 | 8.00 | 6.63 | 8.70 | 7.16 |  | 97% | 180% |
| CC(C)(C)c1cnc(CSc2cnc(Nc3ccccn3)s2)o1 | 8.40 | 8.05 | 8.70 | 8.00 |  |  |  |
